PubChem BioAssay AID465 (The Scripps Research Institute Molecular Screening Center, 2006)
The whole screen tested about 62,000 compounds, of which about 130 (0.21%) were called active.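 The calls were made as follows: active = inhibition above the mean of all tested compounds plus 3 SD (cut at about 40% in these data); inactive = the rest.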 For the sample, actives were picked, then their nearest neighbours and some compounds at random.

assay: lowered NF-kB luciferase signal in HEK293 cells – cell-based, HEK-293 luciferase reporter, PMA/ionomycin, luminescence, antigen receptor NF-kB inhibitor project, primary screen (AID 465); conditions: HEK-293 NF-kB luciferase reporter, at 3 µM, stronger effect = higher value;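 also: 0% = stimulated DMSO wells and 100% = 10 µM reference inhibitor 5653914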
Outline: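 System – HEK-293 cells with stable firefly luciferase reporter driven by four HIV NF-kB elements · Doses – one dose, 3 µM · Schedule – 1 h compound pre-incubation, 16 h PMA/ionomycin at 37 °C · Technique – luminescence from luciferase substrate reagent · Measure – percent inhibition normalized per plate to DMSO and reference-inhibitor controls · Replicates – tested once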

inhibition, active:
Cc1cc(C(=O)OCC(=O)NCc2ccco2)c(C)n1-c1ccccc1 41.7%
O=C(CN1C(=O)c2ccccc2S1(=O)=O)N1CCc2ccccc21 59%
O=C1NC(Nc2nc3ccccc3s2)(C(F)(F)F)C(=O)N1C1CCCCC1 (centres undefined) 50.1%

inhibition, inactive:
CCOC(=O)c1cnc(SCC(=O)NCc2ccco2)nc1N -2%
Cc1ccc2nc(S(=O)(=O)O)[nH]c2c1 13.2%
COc1cc(Cl)c(C)cc1NC(=O)CSc1nnc(-c2ccco2)n1CC(C)C 14.8%
CCOC(=O)c1c(C)[nH]c(C(=O)NCc2ccccc2OC)c1C -10.8%
CC(C)C(=O)N1CCN(CCN=CC2=C(O)CC(c3ccco3)CC2=O)CC1 (centres undefined) 9.5%
Cc1cc(C)c(NC(=O)CS(=O)CC(=O)Nc2cccnc2)c(C)c1 (centres undefined) 18.1%
Oc1c(C(c2cccs2)N2CCN(c3ccc(F)cc3)CC2)sc2ncnn12 (centres undefined) -1%
O=P(O)(CN1CCCCC1)CN1CCCCC1 4.4%
CC1CCCN(Cc2nc3c(c(=O)n(C)c(=O)n3C)n2Cc2cccc3ccccc23)C1 (centres undefined) 30.3%
COc1ccc(O)c(C(=O)c2cnc3onc(C(C)C)c3c2)c1 8.8%
CCC(C)(C)n1nnnc1C(c1ccccc1OC)N1CCSCC1 (centres undefined) 9.6%
O=C(COC(=O)C12CC3CC(CC(C3)C1)C2)NCc1ccco1 3.7%
O=C(Nc1cnccn1)c1cccnc1 14.9%
CCOc1ccc(OCC)c(NC(=O)C(NS(=O)(=O)c2ccc3c(c2)oc(=O)n3C)C(C)C)c1 (centres undefined) 12.5%
O=C(Cc1c(F)cccc1Cl)N1CCN(C(=O)c2ccco2)CC1 10.7%
O=C(Cc1cccs1)N1CCCC(c2nc(-c3ccc(S(=O)(=O)N4CCCC4)cc3)no2)C1 (centres undefined) 6.1%
CCCCOc1ccc(-c2nnc(-c3ccco3)o2)cc1 -34%
COc1cccc(N(CC(=O)Nc2cccc(F)c2)S(C)(=O)=O)c1 22.4%
CCN(CC)CCNC(=O)Cn1cnc2sc(C)c(S(=O)(=O)N3CCOCC3)c2c1=O 4.3%
O=S(=O)(/C=C/c1ccccc1)NCCc1ccccn1 3.3%
CCOC(=O)N1CCN(C(=O)COc2ccc(Br)cc2)CC1 3.3%
O=C(CN1C(=O)NC2(CCCCC2)C1=O)NCCC1=CCCCC1 17.4%
Cc1csc(NC(=O)C2CCCN2C(=O)OCC(C)C)n1 (centres undefined) 3.7%
CCN(CC)CCCN1C(=O)C(=O)/C(=C(/O)c2c(C)nc3ccccn23)C1c1ccc(C)o1 (centres undefined) 13.6%
CCOC(=O)CNC(=O)c1nn(-c2cccc(OC)c2)c(=O)c2ccccc12 5.1%
O=C(NCCN1CCOCC1)[C@H](Cc1ccccc1)N1C(=O)c2ccccc2C1=O 3.6%
CC(=O)Nc1cc(C(=O)O)ccc1S(=O)(=O)c1ccc(Cl)cc1 15%
Cc1[nH]c2ccccc2c1C(=O)CSCC(=O)O 16%
COC(=O)c1ccc2c(=O)n(CC3CCCO3)c(=S)[nH]c2c1 (centres undefined) 12.2%
CC(=O)N1CCN(c2ccc(NCc3ccc(C(C)C)cc3)cc2)CC1 -0.9%
Cc1cccc2cc(CN(Cc3ccc4c(c3)OCO4)Cc3nnnn3C3CCCC3)c(=O)[nH]c12 26.6%
O=C(NC(=O)c1ccc(Cl)c(Cl)c1)OC1CCS(=O)(=O)C1 (centres undefined) 21.6%
O=C(c1ccco1)N1CCN(C(=O)c2ccc(COc3ccc(F)cc3)o2)CC1 7%
CCC1=C/C(=C\c2ccc3c(c2)OCO3)C(=O)S1 21.2%
C=CCC(NCCCO)c1cccc(OC)c1OC (centres undefined) 7.1%
COC(=O)Nc1ccc(S(=O)(=O)N(C)CC(F)(F)C(F)F)cc1 3.4%
O=S(N1CCCCCC1)C12CC3CC(CC(C3)C1)C2 (centres undefined) 19.1%
COc1ccc2c(c1)CCc1c(C(=O)Nc3c(C)n(C)n(-c4ccccc4)c3=O)noc1-2 23.3%
CCCC(=O)Nc1nnc(CC(=O)OCC)s1 9.9%
Cc1cc(C)cc(OCc2nnc(SCC(=O)OC3CCCCC3)o2)c1 17.6%
COC(=O)[C@H](C(C)C)n1c(C)c(C(C)=O)c(C(C)=O)c1C -9.6%
COCCNC(=O)CN(C(=O)CCC(=O)Nc1cc(C)on1)c1ccc(C)cc1C 1.1%
CC1C(c2ccccc2)=[N+]([O-])C2(CCCC2)N1O (centres undefined) 5.7%
O=C(Cc1nn[nH]n1)NCCC1=CCCCC1 4.2%
O=C(O)C1CCCN1S(=O)(=O)c1ccc2c(c1)CCC2 (centres undefined) 15.4%
CCn1nnc(NC(=O)c2c(OC)cccc2OC)n1 10.1%
